# From PubChem BioAssay
# The source made the active and inactive calls.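 How the source made its calls, unless noted: active means NADPH fluorescence slope more negative than the mean of all samples by about 3 SD, 99.7% confidence; inactive means the rest.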
# Key:
# [1] = inhibitors of TNFa-induced NFkB p65 translocation, primary screen, imaging, HUVEC, MLSMR starter and 10KST1 sets (AID 438;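 active means inhibition above 20% together with a positive visual image hit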;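 further: compound added about 3h40 before a 20 min TNFalpha stimulation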;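 on inhibition: signal is the nuclear over cytoplasmic p65 intensity ratio per well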); conditions: HUVEC TNFa-induced p65 nuclear translocation; cell count: measured here: nuclei count (cytotoxicity indicator), at 2.08 µM; inhibition: at 2 µM, stronger effect = higher value, 0% TNFa-plus-vehicle, 100% no-TNFa wells
# [2] = reduction of polyQ htt aggregates in cells – imaging, exon1htt(103Q)mCFP cells, high-content imaging, primary screen (AID 483;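 active means visual image review flags a hit and inhibition of aggregation exceeds 20%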;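 further: compound exposure lasted 3 days before fixation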;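 on nuclei count: percent of the per-plate median nuclei count of sample wells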); conditions: exon1htt(103Q)mCFP cell line, aggregate imaging, at 2 µM; inhibition of aggregation: stronger effect = higher value; nuclei count: measured here: cell count, toxicity
# [3] = endothelial E-selectin expression blockers – imaging, HUVEC, immunofluorescence, MLSMR starter and 10KST1 sets, primary screen (AID 487;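 active means visually confirmed hit in the image check and inhibition above 20%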;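 on inhibition: signal is fraction of cell area covered by stained E-selectin grains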;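 on nuclei count: 100% = median nuclei count of all wells on the same plate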); conditions: HUVEC TNFalpha-induced E-selectin immunofluorescence imaging, at 2 µM; inhibition: stronger effect = higher value; nuclei count: measured here: cell number, toxicity
# [4] = target: Voltage-gated potassium channel subunit beta-2 (Rattus norvegicus) (UniProt P62483); test: inhibitors of rat Kvbeta2 reductase activity – biochemical, NADPH fluorescence, primary screen (AID 622;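 active means fluorescence slope higher than the sample average by over 3 SD, cut at about -0.22 in these data, passing the limit was not always enough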;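 further: slope of raw intensity against log time taken from 70 to 1610 s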); conditions: recombinant KvBeta, 4-cyanobenzaldehyde reduction, at 10 µM, stronger effect = higher value
# Sequence of Voltage-gated potassium channel subunit beta-2 (Rattus norvegicus) (P62483 whole entry, looked up): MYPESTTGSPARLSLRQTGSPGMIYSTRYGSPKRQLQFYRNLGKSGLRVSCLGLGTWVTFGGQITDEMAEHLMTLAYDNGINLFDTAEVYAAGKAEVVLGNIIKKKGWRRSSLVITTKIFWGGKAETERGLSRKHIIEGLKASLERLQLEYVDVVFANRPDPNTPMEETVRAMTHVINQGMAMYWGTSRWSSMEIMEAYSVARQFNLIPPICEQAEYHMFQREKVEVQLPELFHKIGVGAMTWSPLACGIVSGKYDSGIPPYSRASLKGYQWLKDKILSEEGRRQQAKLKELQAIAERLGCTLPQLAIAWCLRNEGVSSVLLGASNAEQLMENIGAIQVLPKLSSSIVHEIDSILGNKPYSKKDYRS
# [5] = target: Voltage-gated potassium channel subunit beta-2 (Rattus norvegicus) (UniProt P62483); test: enhancers of rat Kvbeta2 NADPH turnover – biochemical, NADPH fluorescence, primary screen (AID 623); conditions: Recombinant KvBeta, NADPH fluorescence decrease slope, 10 min; at 10 µM; stronger effect = lower value;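 further: fluorescence intensity change per second fitted from 20 to 320 s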
# [6] = target: Muscarinic acetylcholine receptor M4 (Homo sapiens) (UniProt P08173); test: M4-linked GIRK flux change, two-sided – cell-based, HEK293 M4/GIRK, thallium flux, BTC-AM, M4 allosteric agonist project, primary screen (AID 625;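 active means fluorescence slope after compound addition differing from the mean of all tested samples at 99.7% confidence, mostly higher but some lower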;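 further: thallium influx through GIRK channels coupled to M4 in HEK293 cells with BTC-AM dye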); conditions: at 10 µM, actives lie on both sides
# Sequence of Muscarinic acetylcholine receptor M4 (Homo sapiens) (P08173 whole entry, looked up): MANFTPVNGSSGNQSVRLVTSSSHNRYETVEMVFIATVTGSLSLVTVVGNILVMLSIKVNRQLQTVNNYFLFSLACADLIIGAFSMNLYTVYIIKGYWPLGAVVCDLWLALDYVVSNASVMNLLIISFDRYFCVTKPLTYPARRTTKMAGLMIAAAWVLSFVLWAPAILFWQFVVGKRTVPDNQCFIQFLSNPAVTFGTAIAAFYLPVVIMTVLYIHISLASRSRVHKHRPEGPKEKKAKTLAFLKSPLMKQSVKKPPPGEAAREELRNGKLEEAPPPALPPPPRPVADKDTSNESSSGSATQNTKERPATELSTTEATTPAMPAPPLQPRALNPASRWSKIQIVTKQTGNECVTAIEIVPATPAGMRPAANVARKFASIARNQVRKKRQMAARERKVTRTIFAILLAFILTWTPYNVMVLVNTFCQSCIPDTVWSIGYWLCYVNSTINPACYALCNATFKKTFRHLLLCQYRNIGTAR
# Summary of the method: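 Material: M4/GIRK1/GIRK2 stable HEK293 cell line. Medium: pH 7.3 thallium assay buffer. Dosing: single compound concentration, 10 µM final. Schedule: 1 h dye loading, 2 min kinetic read. Measured by: kinetic fluorescence with BTC-AM dye. Read-out: post-addition slope, 15–24 s, of baseline-normalized fluorescence. Benchmarks: carbachol and DMSO controls.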
# [7] = blockers of RIG-like receptor reporter activation – cell-based, Sendai virus stimulus, luciferase, 10K MLSCN set, TLR/RLR signaling modifier project, primary screen (AID 602276;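 active means inhibition at or above 50% at 10 µM; inactive means inhibition below 50%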;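 further: firefly luciferase from ISG56 promoter only with Renilla not read in this screen; 0% = Sendai virus plus DMSO and 100% = medium plus DMSO without virus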); conditions: HEK293 RL24 IRF3 luciferase reporter, at 10 µM, stronger effect = higher value
# [8] = TLR3 IRF3 reporter activation blockers – cell-based, poly I:C stimulus, luciferase, 10K MLSCN set, primary screen (AID 602277;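 active means inhibition of the reporter signal at or above 50%; inactive means inhibition below 50%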); conditions: HEK293-TLR3 RL24 IRF3 luciferase reporter, at 10 µM, stronger effect = higher value
SMILES,cell count [1],inhibition [1],inhibition of aggregation [2],nuclei count [2] [%],inhibition [3],nuclei count [3] [%],fluorescence slope [4],NADPH fluorescence slope [5],fluorescence slope [6],inhibition [7],inhibition [8]
COc1cc(C2C(C(=O)c3ccc(C)o3)=C(O)C(=O)N2c2cc(C)on2)cc(Br)c1O (stereo not drawn),724,-16.4% (inactive),-2.8% (inactive),109,-127% (inactive),118,-0.518 (inactive),-3e-05 (inactive),0.00505 (inactive),13.3% (inactive),19.1% (inactive)
CCN(CC)C(=O)CSc1nc2ccccc2c(=O)n1CCC(=O)NCc1ccc(F)cc1,471,-6.6% (inactive),15.2% (inactive),108,-22% (inactive),112,-0.516 (inactive),5.1e-05 (inactive),0.00599 (inactive),-10.2% (inactive),-7.71% (inactive)
COc1ccccc1-c1nc(C#N)c(N2CCN(c3ccccc3)CC2)o1,730,-10.2% (inactive),17% (inactive),119,-96.9% (inactive),93.4,-0.495 (inactive),1.8e-05 (inactive),0.00604 (inactive),15.8% (inactive),12% (inactive)
COc1cc2[nH]c(=O)n(CCCCCC(=O)N3CCN(c4ccccn4)CC3)c(=O)c2cc1OC,195,17.8% (inactive),6% (inactive),100,28.9% (inactive),92.1,-0.216 (inactive),-2.4e-05 (inactive),0.00687 (inactive),19.6% (inactive),-1.9% (inactive)
O=C1CC(N2CCOCC2)C(=O)N1c1ccc2c(c1)OCO2 (stereo not drawn),459,7.5% (inactive),-9.9% (inactive),105,-175% (inactive),120,-0.574 (inactive),-3.1e-05 (inactive),0.00505 (inactive),4.21% (inactive),10.1% (inactive)
O=C(Nc1ccccc1)c1cccnc1N1CCOCC1,590,-11.1% (inactive),-5.4% (inactive),110,-36.4% (inactive),84.1,-0.449 (inactive),-0.000339 (inactive),0.00425 (inactive),4.9% (inactive),19.1% (inactive)
O=C1CN(C(=O)CN2CCCC2)C(c2ccccc2)c2cc(Br)ccc2N1 (stereo not drawn),393,-1.2% (inactive),-15.4% (inactive),83.1,-23.4% (inactive),123,-0.512 (inactive),-6.6e-05 (inactive),0.00427 (inactive),-0.203% (inactive),21.9% (inactive)
COCCN(C(=O)Cn1nnc2ccccc21)C(C(=O)NC1CCCC1)c1cc(OC)ccc1OC (stereo not drawn),323,9% (inactive),7.8% (inactive),105,-246% (inactive),112,-0.491 (inactive),0.0001 (inactive),0.00575 (inactive),2.22% (inactive),8.36% (inactive)
COc1ccccc1N1CCN(c2nc3ccccc3nc2C(C#N)C(=O)OC(C)C)CC1 (stereo not drawn),518,1% (inactive),-12.2% (inactive),119,-72.9% (inactive),191,-0.523 (inactive),-0.000323 (inactive),0.00467 (inactive),-13.1% (inactive),-6.25% (inactive)
CCCOc1ccc(C2C(C(=O)c3ccc(C)o3)=C(O)C(=O)N2Cc2cccnc2)cc1 (stereo not drawn),755,-2.8% (inactive),-9.2% (inactive),105,35.3% (inactive),107,-0.495 (inactive),9.3e-06 (inactive),0.00434 (inactive),9.82% (inactive),3.74% (inactive)
COc1cccc(N2CCN(CC(=O)NCc3cccs3)CC2)c1,702,-27.6% (inactive),20.4% (inactive),100,24.5% (inactive),99.5,-0.318 (inactive),-1.7e-05 (inactive),0.00733 (inactive),21.2% (inactive),-6.45% (inactive)
CC(=O)c1c(C)[nH]c(C(=O)Nc2ccc3c(c2)OCCO3)c1C,402,-3.5% (inactive),-4.8% (inactive),115,-18.4% (inactive),114,-0.596 (inactive),6.7e-06 (inactive),0.00406 (inactive),-15.9% (inactive),-58% (inactive)
O=S(=O)(c1ccc2c(c1)OCCO2)N(Cc1ccc(F)cc1)Cc1nnc(-c2cccs2)o1,383,-21.4% (inactive),-14.7% (inactive),106,-14.4% (inactive),119,-0.543 (inactive),-0.000116 (inactive),0.00797 (inactive),13.3% (inactive),26.7% (inactive)
COC(=O)C1=C(C)N(c2ccc(C(=O)OC)cc2)C(=O)C1,734,4% (inactive),-26.4% (inactive),87.2,23.7% (inactive),105,-0.567 (inactive),-4e-05 (inactive),0.00678 (inactive),16.3% (inactive),6.55% (inactive)
Cc1ccc(/C(O)=C2\C(=O)C(=O)N(CCCN(C)C)C2c2ccccn2)cc1 (stereo not drawn),536,0.9% (inactive),-3.7% (inactive),98.9,-53.4% (inactive),132,-0.514 (inactive),-0.000162 (inactive),0.00375 (inactive),16.3% (inactive),8.71% (inactive)
COc1cc(OC)cc(-n2nnnc2SCC(=O)N2CCCC2)c1,740,-7.3% (inactive),18.3% (inactive),94.2,12% (inactive),103,-0.622 (inactive),1.7e-05 (inactive),0.0053 (inactive),15.1% (inactive),23.1% (inactive)
CCn1cnc2cc(NCc3cccc(OC)c3O)ccc21,322,-2.8% (inactive),-3.1% (inactive),94.7,-18.2% (inactive),88,-0.437 (inactive),-4.8e-05 (inactive),0.00434 (inactive),-3.88% (inactive),-26.2% (inactive)
Cc1ccc(-c2[nH]nc3c2C(c2ccc(OC(=O)N4CCOCC4)cc2)C(C#N)=C(N)O3)cc1 (stereo not drawn),742,10.8% (inactive),0.2% (inactive),97.7,-39.7% (inactive),104,-0.577 (inactive),-4.2e-05 (inactive),0.00718 (inactive),4.48% (inactive),9.32% (inactive)
O=S(=O)(Cc1ccc(Cl)cc1)Nc1ccc2c(c1)OCO2,291,-12.5% (inactive),10.4% (inactive),99.4,-35.3% (inactive),123,-0.454 (inactive),-5.8e-05 (inactive),0.00401 (inactive),7.86% (inactive),9.38% (inactive)
Cc1[nH]c(=O)[nH]c(=O)c1S(=O)(=O)N(C)Cc1ccccc1,433,1.1% (inactive),-2.7% (inactive),110,-90.2% (inactive),110,-0.491 (inactive),3.7e-05 (inactive),0.00478 (inactive),3.97% (inactive),13.8% (inactive)
Cc1ccc(NC(=O)CC2Nc3ccccc3NC2=O)cc1Cl (stereo not drawn),357,1.4% (inactive),14.7% (inactive),84.3,-45.4% (inactive),99.7,-0.545 (inactive),-1.9e-05 (inactive),0.00597 (inactive),-4.9% (inactive),-16.9% (inactive)
COc1ccc(N2CCN(C(c3cccs3)C(C)NC(=O)c3ccco3)CC2)cc1 (stereo not drawn),467,5.5% (inactive),-7.1% (inactive),83.9,11.8% (inactive),101,-0.368 (inactive),-7.2e-05 (inactive),0.00502 (inactive),8.09% (inactive),22.4% (inactive)
CCOC(=O)CSc1nnc(CNC(=O)c2ccc(S(=O)(=O)N3CCCC3)cc2)n1C,617,1.2% (inactive),1.3% (inactive),96.9,-54.4% (inactive),122,-0.58 (inactive),-8.2e-06 (inactive),0.00697 (inactive),12.8% (inactive),18.7% (inactive)
CCc1nnc(NC(=O)c2ccc(S(=O)(=O)NC3CCCCC3)cc2)s1,534,0.4% (inactive),20.7% (inactive),107,-22.8% (inactive),110,-0.307 (inactive),-6e-05 (inactive),0.00791 (inactive),0.752% (inactive),-17.5% (inactive)
COc1ccc2c(c1)CCc1c(C(=O)N3CC4(C)CC3CC(C)(C)C4)noc1-2 (stereo not drawn),250,-6.9% (inactive),18.9% (inactive),98.8,-59% (inactive),104,-0.586 (inactive),-1.4e-05 (inactive),0.00924 (inactive),1.5% (inactive),10.1% (inactive)
CSc1ccccc1NC(=O)c1noc2c1CCC2,416,2.6% (inactive),-0.9% (inactive),109,-55.8% (inactive),120,-0.593 (inactive),-8e-06 (inactive),0.00589 (inactive),-12.4% (inactive),-50.3% (inactive)
CN1C(=O)CC(C(=O)Nc2ccc(F)cc2)SC1=Nc1ccc2c(c1)OCO2 (stereo not drawn),715,-5.4% (inactive),11.5% (inactive),117,-15.7% (inactive),118,-0.269 (inactive),-3.8e-05 (inactive),0.0044 (inactive),16.1% (inactive),4.96% (inactive)
Cc1noc(C)c1S(=O)(=O)N1CCC(C(=O)N2CCN(Cc3ccc4c(c3)OCO4)CC2)CC1,721,-6.9% (inactive),8.9% (inactive),107,-40.5% (inactive),103,-0.498 (inactive),1.3e-06 (inactive),0.00556 (inactive),13.4% (inactive),17.8% (inactive)
